The values below come from ChEMBL document CHEMBL1124597, “Quinones. 4. Novel eicosanoid antagonists: synthesis and pharmacological evaluation” (J Med Chem, 1989).

For test [1], the species on record is Oryctolagus cuniculus. Description: Percent inhibition of compound against U-44,069 (10e-7 M) induced contraction of rabbit aorta at 3*10e-8 M concentration. Type of test: functional. In a few lines: (§1)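 Rabbit aortic strips (2-3 mm × 3 cm) in Krebs-Henseleit, 37 °C, 95% O2/5% CO2, 2 g resting tension, isometric recording. Drugs (final 10⁻⁵ to 10⁻⁸ M, 0.01% DMSO) added 10 min before U-44069 (2-6 nM, about 50% of the 30 mM KCl contraction). Percent inhibition, or concentration reducing contraction by 50%; duplicate means.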

Test [2] is filed under the species Oryctolagus cuniculus. Description: In vitro percent inhibition against U-44,069 (10e-7 M) induced contraction of rabbit aorta at 10e-5 M concentration. The test is classed as functional. Summed up: as §1
The species named for test [3] is Oryctolagus cuniculus. In words: In vitro concentration that reduced U-44069-induced contraction of the rabbit aorta by 50%. Type of test: functional. In a few lines:
as §1

Test [4] is filed under the species Oryctolagus cuniculus. In words: In vitro percent inhibition against U-44,069 (10e-7 M) induced contraction of rabbit aorta at 10e-6 M concentration. The test is classed as functional. In a few lines:
as §1

The species entered for test [5] is Oryctolagus cuniculus. Description: In vitro percent inhibition against U-44,069 (10e-7 M) induced contraction of rabbit aorta at 10e-7 M concentration. The test is classed as functional. Summed up:
as §1

Test [6] has as its system Cavia porcellus. In words: In vivo percentage of inhibition against LTD -induced bronchoconstriction in guinea pig at a concentration of 0.08 mg/kg after 1 hour of oral administration. Type of test: functional. In a few lines:
(§2)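 Urethane-anesthetized (1.5 g/kg ip) guinea pigs given gallamine (1 mg/kg iv); bronchoconstriction measured by Konzett-Rössler overflow. Challenge was U-46619, LTD4 or PAF at 10 μg/kg iv, or IgG1-mediated in animals sensitized ip with egg albumin (1 mg/kg)/FCA and used 3 weeks later. Drug given orally in 5% gum arabic 1 h before challenge; n = 8. ID50 = dose giving 50% inhibition.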

Test [7] concerns Cavia porcellus. In words: In vivo percentage of inhibition against LTD -induced bronchoconstriction in guinea pig at a concentration of 0.31 mg/kg after 1 hour of oral administration. Type of test: functional. Summed up:
(§3)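 Guinea pigs were challenged iv with LTD4, PAF or U-46619, each at 10 µg/kg. Bronchoconstriction was measured by the Konzett-Rössler overflow method, as for the sensitized animals (urethane 1.5 g/kg ip, gallamine 1 mg/kg iv). Drug suspended in 5% gum arabic was dosed orally 1 h before spasmogen; eight animals per group; percent inhibition of bronchoconstriction.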

Test [8] has as its system Cavia porcellus. Description: In vivo percentage of inhibition against LTD -induced bronchoconstriction in guinea pig at a concentration of 1.25 mg/kg after 1 hour of oral administration. The test is classed as functional. Summed up: as §2
Test [9] deals with Cavia porcellus. Description: In vivo percentage of inhibition against LTD -induced bronchoconstriction in guinea pig at a concentration of 5 mg/kg after 1 hour of oral administration. The test is classed as functional. In a few lines: as §2
Test [10] has as its system Cavia porcellus. In words: In vivo percentage of inhibition against U-46619 -induced bronchoconstriction in guinea pig at a concentration of 0.08 mg/kg after 1 hour of oral administration. Type of test: functional. Summed up:
as §2

Test [11] has as its system Cavia porcellus. Description: In vivo percentage of inhibition against U-46619 -induced bronchoconstriction in guinea pig at a concentration of 0.31 mg/kg after 1 hour of oral administration. The test is classed as functional. Summed up:
as §3

Test [12] has as its system Cavia porcellus. Description: In vivo percentage of inhibition against U-46619-induced bronchoconstriction in guinea pig at a concentration of 1.25 mg/kg after 1 hour of oral administration. Type of test: functional. Summed up:
as §2

The species named for test [13] is Cavia porcellus. In words: In vitro concentration that reduced U-44069-induced aggregation of guinea pig platelets by 50%. The test is classed as functional. Summed up:
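PRP from conscious male guinea pigs, blood taken by cardiac puncture into 3.15% citrate (1:9); platelets adjusted to 450 000/μL. PRP preincubated 2 min at 37 °C, then incubated 2 min with U-44069 at a concentration giving submaximal aggregation. IC50 = antagonist concentration reducing aggregation by 50%.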

For test [14], the species on record is Oryctolagus cuniculus. In words: In vitro concentration that reduced U-44069-induced contraction of the rabbit aorta. Type of test: functional. The settings on record: read-out: pA2 (converted). In a few lines:
as §1

The species entered for test [15] is Cavia porcellus. Description: In vitro concentration that reduced U-46619-induced contraction of guinea pig lung. The settings on record: read-out: pA2 (converted).
Test [16] deals with Cavia porcellus. Description: In vivo percentage of inhibition against LTD -induced bronchoconstriction in guinea pig at a concentration of 20 mg/kg after 1 hour of oral administration. Type of test: functional. In a few lines:
as §2

The test system of test [17] is Cavia porcellus. In words: In vivo percentage of inhibition against U-46619 -induced bronchoconstriction in guinea pig at a concentration of 5 mg/kg after 1 hour of oral administration. Type of test: functional. In a few lines: as §2
The test system of test [18] is Cavia porcellus. Description: In vivo percentage of inhibition against U-46619-induced bronchoconstriction in guinea pig at a concentration of 20 mg/kg when after 1 hour of oral administration. The test is classed as functional. Summed up: as §2
The subject of test [19] is Cavia porcellus. In words: In vivo percentage of inhibition against IgG1 -induced bronchoconstriction in guinea pig at a concentration of 5 mg/kg after 1 hour of oral administration. The test is classed as functional. Summed up: as §2
Test [20] relates to Cavia porcellus. Description: In vivo percentage of inhibition against PAF -induced bronchoconstriction in guinea pig at a concentration of 0.31 mg/kg after 1 hour of oral administration. Type of test: functional. Summed up:
as §3

Test [21] relates to Cavia porcellus. In words: In vivo percentage of inhibition against PAF-induced bronchoconstriction in guinea pig at a concentration of 1.25 mg/kg after 1 hour of oral administration. The test is classed as functional. Summed up:
as §2

Test [22] relates to Cavia porcellus. In words: In vivo percentage of inhibition against PAF-induced bronchoconstriction in guinea pig at a concentration of 5 mg/kg after 1 hour of oral administration. Type of test: functional. In a few lines:
as §2

For test [23], the system named is Cavia porcellus. Description: In vivo percentage of inhibition against IgG1 -induced bronchoconstriction in guinea pig at a concentration of 1.25 mg/kg after 1 hour of oral administration. The test is classed as functional. In a few lines: as §2
The subject of test [24] is Cavia porcellus. In words: In vivo percentage of inhibition against IgG1 -induced bronchoconstriction in guinea pig at a concentration of 0.31 mg/kg after 1 hour of oral administration. Type of test: functional. In a few lines: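 Guinea pigs sensitized ip with egg albumin (1 mg/kg) emulsified in Freund's complete adjuvant. Three weeks later, animals whose sera at 1:1000 gave a positive 3-h passive cutaneous anaphylaxis were used. Under urethane (1.5 g/kg ip) and gallamine (1 mg/kg iv), IgG1-mediated bronchoconstriction was measured by Konzett-Rössler overflow. Drug in 5% gum arabic was given orally 1 h before challenge; eight animals per group.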

Test [25] concerns Cavia porcellus. Description: In vivo inhibition against IgG1-induced bronchoconstriction in guinea pig. The test is classed as functional. As to conditions: read-out: ID50 (the source's name). In a few lines:
as §2

Test [26] has as its system Cavia porcellus. In words: In vivo inhibition against LTD-induced bronchoconstriction in guinea pig. As to conditions: read-out: ID50 (the source's name). Type of test: functional. In a few lines: as §2
Test [27] relates to Cavia porcellus. Description: In vivo inhibition against U-46619-induced bronchoconstriction in guinea pig. The test is classed as functional. The settings on record: read-out: ID50 (the source's name). Summed up:
as §2

The species entered for test [28] is Cavia porcellus. In words: In vitro concentration that reduced U-46619-induced contraction of guinea pig lung. As to conditions: read-out: pA2 (converted). This is another data set of the same source.

As to `CC1=C(C)C(=O)C(C(CCCCCC(=O)O)c2ccc(F)cc2)=C(C)C1=O` (stereo not given), the Inhibition stood at 20% in test [1], 100% in test [2], 100% in test [4] and 96% in [5]. For the same compound, in test [3], half-maximal inhibition (IC50) required 0.048 µM.
For the compound `CC1=C(C)C(=O)C([C@H](CCCCCC(=O)O)c2ccccc2)=C(C)C1=O`, the inhibition in vivo at 0.08 mg/kg was determined as 12% in test [6] and 72% in test [10]. For the same compound, the results for the inhibition in vivo at 0.31 mg/kg in test [7] and in [11] were 85% and 75%, respectively. The inhibition in vivo at 1.25 mg/kg in test [8] was found to be 85%; in test [12], 93%. Besides, testing at 5 mg/kg in test [9] gave an inhibition in vivo of 80%. The compound also gave an IC50 in test [13] of 0.12 µM. Also, the figures for the Kb in [14] and in [15] were 0.00251 µM and 0.00158 µM, respectively.
`CC1=C(C)C(=O)C([C@@H](CCCCCC(=O)O)c2ccccc2)=C(C)C1=O`: the inhibition in vivo at 20 mg/kg in [16] came out at 65%; in [18] it was 68%. Further, the inhibition in vivo at 5 mg/kg in [9] was determined as 27%; in test [17] it was 47%. Moreover, half-maximal inhibition in [13] (IC50) required 13 µM. Also, the Kb in test [14] was 0.229 µM; in test [15] it was 0.295 µM.
Consider `CC1=C(C)C(=O)C(C(CCCCCC(=O)O)c2ccccc2)=C(C)C1=O` (stereo not given) [SERATRODAST], for which the inhibition in vivo at 5 mg/kg in [19] is 91%; in test [9], 94%; in [22] it was 85%. The inhibition in vivo at 0.08 mg/kg amounted to 24% in test [6] and 31% in [10]. Also, the inhibition in vivo at 0.31 mg/kg in [7] came out at 58%; in test [20] it was 66%; in [11] it was 89%; in test [24] it was 71%. In addition, the inhibition in vivo at 1.25 mg/kg in test [8] was 77%; in [21], 94%; in test [12], 90%; in [23], 85%. The ED50 was found to be 0.2 mg/kg in test [25], 0.19 mg/kg in test [26] and 0.13 mg/kg in [27]. Further, the IC50 in [13] amounted to 0.35 µM; in test [3], 0.1 µM. The Kb in [14] was 0.00525 µM; in test [28], 0.00513 µM. The results for the Inhibition in test [2], in test [4] and in test [5] were 99%, 99% and 49%, respectively.

What is called Inhibition is how much of the control response was suppressed. High values mean a response far below the control, low ones a response near the control. In general, IC50 refers to the concentration that gives 50% inhibition. What is called inhibition in vivo is how much of the control response was suppressed. High values mean a strong effect, low ones a weak effect.
